Data as given in ChEMBL document CHEMBL4689842, “EUbOPEN Chemogenomics Library wave 1” (2021).

Key:
Assay type in all cases: toxicity, cell-based
Fibroblast [1] = experiment: Multiplex assay against human fibroblast
Procedure, shortened: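 On a CQ1 microscope at 37°C and 5% CO2, live cells were imaged after compound addition. They had been stained at seeding with Hoechst33342, BioTracker Green Microtubule Cytoskeleton Dye, MitoTracker Red and Annexin V Alexa Fluor 680. CellPathfinder machine-learning gating assigned cells to Hoechst high-intensity objects or normal cells, normal cells to healthy, pyknosed or fragmented nuclei, and pyknosed cells to mitotic or apoptotic. Tubulin, mitochondrial-mass and membrane-permeability phenotypes are per cents of healthy-nucleus cells.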

Fibroblast [2] = experiment: Incucyte cell viability with human fibroblast; details: 10 µM, compound concentration 10 uM; also: filed as whole numbers so only -1 and 0 and 1 occur
U2OS = experiment: Incucyte cell viability with U2OS; details: human, 10 µM, compound concentration 10 uM; also: filed as whole numbers so only -1 and 0 and 1 occur
[3] = 12 h, 1 µM, compound concentration 1 uM, replicate 1
[4] = 12 h, 1 µM, compound concentration 1 uM, replicate 2
[5] = 12 h, 10 µM, compound concentration 10 uM, replicate 1
[6] = 12 h, 10 µM, compound concentration 10 uM, replicate 2
[7] = 24 h, 1 µM, compound concentration 1 uM, replicate 1
[8] = 24 h, 1 µM, compound concentration 1 uM, replicate 2
[9] = 24 h, 10 µM, compound concentration 10 uM, replicate 1
[10] = 24 h, 10 µM, compound concentration 10 uM, replicate 2
[11] = 48 h, 1 µM, compound concentration 1 uM, replicate 1
[12] = 48 h, 1 µM, compound concentration 1 uM, replicate 2
[13] = 48 h, 10 µM, compound concentration 10 uM, replicate 1
[14] = 48 h, 10 µM, compound concentration 10 uM, replicate 2
[15] = 6 h, replicate number 1, timepoint 6 hours
[16] = 12 h, replicate number 1, timepoint 12 hours
[17] = 18 h, replicate number 1, timepoint 18 hours
[18] = 24 h, replicate number 1, timepoint 24 hours

Compound: CCCCCNC(=N)N/N=C/c1c[nH]c2ccc(OC)cc12.O=C(O)/C=C\C(=O)O [TEGASEROD MALEATE]
- Population Apoptotic (%) (Fibroblast [1]; [3]): 65%
- Population Fragmented Nuclei (%) (Fibroblast [1]; [3]): 25%
- Population Healthy Nuclei (%) (Fibroblast [1]; [3]): 47%
- Population Hoechst High Intensity Objects (%) (Fibroblast [1]; [3]): 8%
- Population Membrane Permeable-Phenotype (%) (Fibroblast [1]; [3]): 10%
- Population Mitochondria Different-Phenotype (%) (Fibroblast [1]; [3]): 0%
- Population Mitotic Cells (%) (Fibroblast [1]; [3]): 34%
- Population Normal (%) (Fibroblast [1]; [3]): 91%
- Population Pyknosed Nuclei (%) (Fibroblast [1]; [3]): 27%
- Population Tubulin-Different-Phenotype (%) (Fibroblast [1]; [3]): 22%
- Total Cell Count (Fibroblast [1]; [3]): 114
- Population Apoptotic (%) (Fibroblast [1]; [4]): 20%
- Population Fragmented Nuclei (%) (Fibroblast [1]; [4]): 12%
- Population Healthy Nuclei (%) (Fibroblast [1]; [4]): 79%
- Population Hoechst High Intensity Objects (%) (Fibroblast [1]; [4]): 3%
- Population Membrane Permeable-Phenotype (%) (Fibroblast [1]; [4]): 4%
- Population Mitochondria Different-Phenotype (%) (Fibroblast [1]; [4]): 22%
- Population Mitotic Cells (%) (Fibroblast [1]; [4]): 80%
- Population Normal (%) (Fibroblast [1]; [4]): 96%
- Population Pyknosed Nuclei (%) (Fibroblast [1]; [4]): 8%
- Population Tubulin-Different-Phenotype (%) (Fibroblast [1]; [4]): 14%
- Total Cell Count (Fibroblast [1]; [4]): 74
- Population Apoptotic (%) (Fibroblast [1]; [5]): 50%
- Population Fragmented Nuclei (%) (Fibroblast [1]; [5]): 34%
- Population Healthy Nuclei (%) (Fibroblast [1]; [5]): 12%
- Population Hoechst High Intensity Objects (%) (Fibroblast [1]; [5]): 20%
- Population Membrane Permeable-Phenotype (%) (Fibroblast [1]; [5]): 6%
- Population Mitochondria Different-Phenotype (%) (Fibroblast [1]; [5]): 50%
- Population Mitotic Cells (%) (Fibroblast [1]; [5]): 49%
- Population Normal (%) (Fibroblast [1]; [5]): 80%
- Population Pyknosed Nuclei (%) (Fibroblast [1]; [5]): 52%
- Population Tubulin-Different-Phenotype (%) (Fibroblast [1]; [5]): 62%
- Total Cell Count (Fibroblast [1]; [5]): 155
- Population Apoptotic (%) (Fibroblast [1]; [6]): 100%
- Population Fragmented Nuclei (%) (Fibroblast [1]; [6]): 22%
- Population Healthy Nuclei (%) (Fibroblast [1]; [6]): 3%
- Population Hoechst High Intensity Objects (%) (Fibroblast [1]; [6]): 35%
- Population Membrane Permeable-Phenotype (%) (Fibroblast [1]; [6]): 100%
- Population Mitochondria Different-Phenotype (%) (Fibroblast [1]; [6]): 100%
- Population Mitotic Cells (%) (Fibroblast [1]; [6]): 0%
- Population Normal (%) (Fibroblast [1]; [6]): 64%
- Population Pyknosed Nuclei (%) (Fibroblast [1]; [6]): 73%
- Population Tubulin-Different-Phenotype (%) (Fibroblast [1]; [6]): 100%
- Total Cell Count (Fibroblast [1]; [6]): 64
- Population Apoptotic (%) (Fibroblast [1]; [7]): 52%
- Population Fragmented Nuclei (%) (Fibroblast [1]; [7]): 24%
- Population Healthy Nuclei (%) (Fibroblast [1]; [7]): 56%
- Population Hoechst High Intensity Objects (%) (Fibroblast [1]; [7]): 10%
- Population Membrane Permeable-Phenotype (%) (Fibroblast [1]; [7]): 15%
- Population Mitochondria Different-Phenotype (%) (Fibroblast [1]; [7]): 1%
- Population Mitotic Cells (%) (Fibroblast [1]; [7]): 47%
- Population Normal (%) (Fibroblast [1]; [7]): 90%
- Population Pyknosed Nuclei (%) (Fibroblast [1]; [7]): 18%
- Population Tubulin-Different-Phenotype (%) (Fibroblast [1]; [7]): 35%
- Total Cell Count (Fibroblast [1]; [7]): 100
- Population Apoptotic (%) (Fibroblast [1]; [8]): 87%
- Population Fragmented Nuclei (%) (Fibroblast [1]; [8]): 10%
- Population Healthy Nuclei (%) (Fibroblast [1]; [8]): 77%
- Population Hoechst High Intensity Objects (%) (Fibroblast [1]; [8]): 5%
- Population Membrane Permeable-Phenotype (%) (Fibroblast [1]; [8]): 5%
- Population Mitochondria Different-Phenotype (%) (Fibroblast [1]; [8]): 21%
- Population Mitotic Cells (%) (Fibroblast [1]; [8]): 12%
- Population Normal (%) (Fibroblast [1]; [8]): 94%
- Population Pyknosed Nuclei (%) (Fibroblast [1]; [8]): 12%
- Population Tubulin-Different-Phenotype (%) (Fibroblast [1]; [8]): 7%
- Total Cell Count (Fibroblast [1]; [8]): 89
- Population Apoptotic (%) (Fibroblast [1]; [9]): 74%
- Population Fragmented Nuclei (%) (Fibroblast [1]; [9]): 39%
- Population Healthy Nuclei (%) (Fibroblast [1]; [9]): 7%
- Population Hoechst High Intensity Objects (%) (Fibroblast [1]; [9]): 18%
- Population Membrane Permeable-Phenotype (%) (Fibroblast [1]; [9]): 12%
- Population Mitochondria Different-Phenotype (%) (Fibroblast [1]; [9]): 37%
- Population Mitotic Cells (%) (Fibroblast [1]; [9]): 25%
- Population Normal (%) (Fibroblast [1]; [9]): 81%
- Population Pyknosed Nuclei (%) (Fibroblast [1]; [9]): 53%
- Population Tubulin-Different-Phenotype (%) (Fibroblast [1]; [9]): 75%
- Total Cell Count (Fibroblast [1]; [9]): 133
- Population Apoptotic (%) (Fibroblast [1]; [10]): 100%
- Population Fragmented Nuclei (%) (Fibroblast [1]; [10]): 44%
- Population Healthy Nuclei (%) (Fibroblast [1]; [10]): 26%
- Population Hoechst High Intensity Objects (%) (Fibroblast [1]; [10]): 39%
- Population Membrane Permeable-Phenotype (%) (Fibroblast [1]; [10]): 100%
- Population Mitochondria Different-Phenotype (%) (Fibroblast [1]; [10]): 100%
- Population Mitotic Cells (%) (Fibroblast [1]; [10]): 0%
- Population Normal (%) (Fibroblast [1]; [10]): 60%
- Population Pyknosed Nuclei (%) (Fibroblast [1]; [10]): 28%
- Population Tubulin-Different-Phenotype (%) (Fibroblast [1]; [10]): 100%
- Total Cell Count (Fibroblast [1]; [10]): 70
- Population Apoptotic (%) (Fibroblast [1]; [11]): 50%
- Population Fragmented Nuclei (%) (Fibroblast [1]; [11]): 37%
- Population Healthy Nuclei (%) (Fibroblast [1]; [11]): 58%
- Population Hoechst High Intensity Objects (%) (Fibroblast [1]; [11]): 15%
- Population Membrane Permeable-Phenotype (%) (Fibroblast [1]; [11]): 10%
- Population Mitochondria Different-Phenotype (%) (Fibroblast [1]; [11]): 1%
- Population Mitotic Cells (%) (Fibroblast [1]; [11]): 50%
- Population Normal (%) (Fibroblast [1]; [11]): 84%
- Population Pyknosed Nuclei (%) (Fibroblast [1]; [11]): 4%
- Population Tubulin-Different-Phenotype (%) (Fibroblast [1]; [11]): 24%
- Total Cell Count (Fibroblast [1]; [11]): 115
- Population Apoptotic (%) (Fibroblast [1]; [12]): 66%
- Population Fragmented Nuclei (%) (Fibroblast [1]; [12]): 23%
- Population Healthy Nuclei (%) (Fibroblast [1]; [12]): 72%
- Population Hoechst High Intensity Objects (%) (Fibroblast [1]; [12]): 18%
- Population Membrane Permeable-Phenotype (%) (Fibroblast [1]; [12]): 12%
- Population Mitochondria Different-Phenotype (%) (Fibroblast [1]; [12]): 3%
- Population Mitotic Cells (%) (Fibroblast [1]; [12]): 33%
- Population Normal (%) (Fibroblast [1]; [12]): 81%
- Population Pyknosed Nuclei (%) (Fibroblast [1]; [12]): 3%
- Population Tubulin-Different-Phenotype (%) (Fibroblast [1]; [12]): 44%
- Total Cell Count (Fibroblast [1]; [12]): 94
- Population Apoptotic (%) (Fibroblast [1]; [13]): 76%
- Population Fragmented Nuclei (%) (Fibroblast [1]; [13]): 48%
- Population Healthy Nuclei (%) (Fibroblast [1]; [13]): 20%
- Population Hoechst High Intensity Objects (%) (Fibroblast [1]; [13]): 33%
- Population Membrane Permeable-Phenotype (%) (Fibroblast [1]; [13]): 17%
- Population Mitochondria Different-Phenotype (%) (Fibroblast [1]; [13]): 23%
- Population Mitotic Cells (%) (Fibroblast [1]; [13]): 23%
- Population Normal (%) (Fibroblast [1]; [13]): 66%
- Population Pyknosed Nuclei (%) (Fibroblast [1]; [13]): 30%
- Population Tubulin-Different-Phenotype (%) (Fibroblast [1]; [13]): 64%
- Total Cell Count (Fibroblast [1]; [13]): 127
- Population Apoptotic (%) (Fibroblast [1]; [14]): 85%
- Population Fragmented Nuclei (%) (Fibroblast [1]; [14]): 52%
- Population Healthy Nuclei (%) (Fibroblast [1]; [14]): 15%
- Population Hoechst High Intensity Objects (%) (Fibroblast [1]; [14]): 45%
- Population Membrane Permeable-Phenotype (%) (Fibroblast [1]; [14]): 30%
- Population Mitochondria Different-Phenotype (%) (Fibroblast [1]; [14]): 50%
- Population Mitotic Cells (%) (Fibroblast [1]; [14]): 15%
- Population Normal (%) (Fibroblast [1]; [14]): 54%
- Population Pyknosed Nuclei (%) (Fibroblast [1]; [14]): 31%
- Population Tubulin-Different-Phenotype (%) (Fibroblast [1]; [14]): 80%
- Total Cell Count (Fibroblast [1]; [14]): 115
- Growth Rate (Fibroblast [2]; [15]): 0
- Growth Rate (Fibroblast [2]; [16]): 0
- Growth Rate (Fibroblast [2]; [17]): 0
- Growth Rate (Fibroblast [2]; [18]): 0
- Growth Rate (U2OS; [15]): 0
- Growth Rate (U2OS; [16]): 0
- Growth Rate (U2OS; [17]): 0
- Growth Rate (U2OS; [18]): 0
